Data on 2 substances can be found in article PMC9320808 (Chemmedchem, 2022).

Where two headings read alike, the source gives them in different places.

Usually IC50 stands for the concentration needed to halve the response being measured.

The target in one assay is PD‐1/PD−L1 (Homo sapiens, UniProt Q9NZQ7). As to the kind of experiment: Homogenous time-resolved fluorescence. The assay is classed as binding. The following applies: read-out: Measured IC50; HTRF PD-1/PD-L1 assay; mean±SD, n=2–3 in triplicate. In a few lines:
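Competitive TR-FRET (HTRF) kit assay: PD-L1-6His-tag and PD-1-Ig, detected by anti-human IgG-Eu³⁺ cryptate and anti-6HIS-XL665 antibody. Test compounds plated per the kit instructions. Signal read on a multimode plate reader, and IC50 derived from the inhibition of PD-1/PD-L1 binding.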

The next assay relates to PD−L1. The note with it: cited from earlier work.

Chain of PD‐1/PD−L1 (Q9NZQ7 19-238 limits assumed): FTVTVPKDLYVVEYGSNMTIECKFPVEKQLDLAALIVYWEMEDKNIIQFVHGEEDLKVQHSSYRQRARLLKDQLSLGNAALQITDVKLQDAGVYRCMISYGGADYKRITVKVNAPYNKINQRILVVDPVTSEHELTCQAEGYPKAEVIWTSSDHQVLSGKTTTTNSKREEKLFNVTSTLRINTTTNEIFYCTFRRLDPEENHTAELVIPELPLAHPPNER

For the substance “Atezolizumab: therapeutic antibody targeting PD−L1”, the IC50 in the assay with PD‐1/PD−L1 is 2.25 ± 0.36 nM; in the assay with PD−L1 (read-out: Reported IC50, literature value) it was 3.83 nM.

Turning to “Cyclo(AcPhe−^mPhe−^mNle−^mGly−Asp−Val−^mPhe−Tyr−^mGly−Trp−Tyr−Leu−Cys)‐Gly−NH2 [BMS71]”, the IC50 in the assay on PD−L1 (read-out: reported IC50, reported value for BMS71) was 7 nM.
